Experimental data as given in ChEMBL document CHEMBL1146217, “Growth inhibition of Mycobacterium bovis, Mycobacterium tuberculosis and Mycobacterium avium in vitro: effect of 1-beta-D-2'-arabinofuranosyl and 1-(2'-deoxy-2'-fluoro-beta-D-2'-ribofuranosyl) pyrimidine nucleoside analogs” (J Med Chem, 2007).
Values after ≈ are worked out from the molar mass of the structure shown.

Columns and labels:
Type in all cases: functional
Details in all cases: variant bovis BCG
[1] = system: Mycobacterium tuberculosis; experiment: Antimycobacterial activity against Mycobacterium bovis BCG at 100 ug/mL by microplate Alamar blue assay
How it was run: (§1)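 MABA with M. bovis BCG, M. tuberculosis H37Ra or M. avium ATCC 25291. DMSO stocks (10 mg/mL) diluted in 7H9GC; final inoculum 2.5 × 10⁵ CFU/mL. Incubated 6 days, then alamar blue plus Tween 80 added and read by fluorescence after about 24 h. […]. Tested in triplicate at 100, 50, 10 and 1 µg/mL; two experiments, mean reported.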

[2] = system: Mycobacterium tuberculosis; experiment: Antimycobacterial activity against Mycobacterium bovis BCG at 1ug/mL by microplate Alamar blue assay; how it was run: as §1
[3] = system: Mycobacterium tuberculosis; experiment: Antimycobacterial activity against Mycobacterium bovis BCG at 10 ug/mL by microplate Alamar blue assay; how it was run: as §1
[4] = system: Mycobacterium tuberculosis; experiment: Antimycobacterial activity against Mycobacterium bovis BCG at 50 ug/mL by microplate Alamar blue assay; how it was run: as §1
[5] = system: Mycobacterium tuberculosis; experiment: Antimycobacterial activity against Mycobacterium bovis BCG by microplate Alamar blue assay
How it was run: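 Same alamar blue microplate setup (7H9GC, 2.5 × 10⁵ CFU/mL, 6 days, then dye read after about 24 h), using 2-fold compound dilutions. MIC90 is the lowest concentration giving about 90% inhibition relative to bacteria-only wells after background subtraction. Visual MIC is the lowest concentration preventing the blue-to-pink change.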

Row | Structure (SMILES) | inhibition at 100 µg/mL [1] [%] | inhibition at 1 µg/mL [2] [%] | inhibition at 10 µg/mL [3] [%] | inhibition at 50 µg/mL [4] [%] | MIC90 [5] [µg/mL]
1 | O=c1[nH]c(=O)n([C@@H]2O[C@H](CO)[C@@H](O)[C@@H]2O)cc1C(O)C(Br)Br (some centres not stated) | 0 | – | – | – | –
2 | O=c1[nH]c(=O)n([C@@H]2O[C@H](CO)[C@@H](O)[C@@H]2O)cc1Br | 0 | – | – | – | –
3 | Cc1cn([C@@H]2O[C@H](CO)[C@@H](O)[C@@H]2O)c(=O)[nH]c1=S | 0 | – | – | – | –
4 | CCCCCCCCCCC#Cc1cn([C@@H]2O[C@H](CO)[C@@H](O)[C@H]2F)c(=O)[nH]c1=O | 100 | 70 | 100 | 100 | 1 (≈ 2.44 µM)
5 | CCCCCCCCCCCC#Cc1cn([C@@H]2O[C@H](CO)[C@@H](O)[C@H]2F)c(=O)[nH]c1=O | 100 | 90 | 100 | 100 | 1 (≈ 2.36 µM)
6 | CCCCCCCCCCCCC#Cc1cn([C@@H]2O[C@H](CO)[C@@H](O)[C@@H]2O)c(=O)[nH]c1=O | 100 | – | 50 | 100 | 10 (≈ 22.9 µM)
7 | CCCCCCCCCCCCC#Cc1cn([C@@H]2O[C@H](CO)[C@@H](O)[C@H]2F)c(=O)[nH]c1=O | 100 | – | 50 | 100 | 10 (≈ 22.8 µM)
8 | CCCc1ccc(C#Cc2cn([C@@H]3O[C@H](CO)[C@@H](O)[C@@H]3O)c(=O)[nH]c2=O)cc1 | 100 | – | – | 50 | 100 (≈ 259 µM)
9 | CCOC(=O)/C=C/c1cn([C@@H]2O[C@H](CO)[C@@H](O)[C@H]2F)c(=O)[nH]c1=O | 0 | – | – | – | –
10 | CCOC(=O)C(Cl)C(O)c1cn([C@@H]2O[C@H](CO)[C@@H](O)[C@H]2F)c(=O)[nH]c1=O (some centres not stated) | 0 | – | – | – | –
11 | CCOC(=O)C(Br)C(O)c1cn([C@@H]2O[C@H](CO)[C@@H](O)[C@H]2F)c(=O)[nH]c1=O (some centres not stated) | 0 | – | – | – | –
12 | O=c1[nH]c(=O)n([C@@H]2O[C@H](CO)[C@@H](O)[C@H]2F)cc1Br | 0 | – | – | – | –
13 | O=C(O)/C=C/c1cn([C@@H]2O[C@H](CO)[C@@H](O)[C@@H]2O)c(=O)[nH]c1=O | 0 | – | – | – | –
14 | COC(CI)c1cn([C@@H]2O[C@H](CO)[C@@H](O)[C@@H]2O)c(=O)[nH]c1=O (some centres not stated) | 0 | – | – | – | –
15 | CCCCCC#Cc1cn([C@@H]2O[C@H](CO)[C@@H](O)[C@@H]2O)c(=O)[nH]c1=O | 25 | – | – | – | –
16 | CCCCCCCCC#Cc1cn([C@@H]2O[C@H](CO)[C@@H](O)[C@@H]2O)c(=O)[nH]c1=O | 100 | – | 30 | 50 | 100 (≈ 263 µM)

Row | Structure (SMILES) | inhibition at 100 µg/mL [1] [%] | inhibition at 1 µg/mL [2] [%] | inhibition at 10 µg/mL [3] [%] | inhibition at 50 µg/mL [4] [%] | MIC90 [5] [µg/mL]
17 | CCCCCCCCCCC#Cc1cn([C@@H]2O[C@H](CO)[C@@H](O)[C@@H]2O)c(=O)[nH]c1=O | 100 | 75 | 100 | 100 | 1 (≈ 2.45 µM)
18 | CCCCCCCCCCCC#Cc1cn([C@@H]2O[C@H](CO)[C@@H](O)[C@@H]2O)c(=O)[nH]c1=O | 100 | – | 50 | 100 | 10 (≈ 23.7 µM)
19 | O=c1[nH]c(=O)n([C@@H]2O[C@H](CO)[C@@H](O)[C@H]2F)cc1Cl | 50 | – | – | 50 | –
20 | Cc1cn([C@@H]2O[C@H](CO)[C@@H](O)[C@H]2F)c(=O)[nH]c1=S | 25 | – | – | – | –
21 | O=c1[nH]c(=O)n([C@@H]2O[C@H](CO)[C@@H](O)[C@@H]2O)cc1C(O)C(Cl)Cl (some centres not stated) | 0 | – | – | – | –
22 | O=c1[nH]c(=O)n([C@@H]2O[C@H](CO)[C@@H](O)[C@@H]2O)cc1C(O)CI (some centres not stated) | 0 | – | – | – | –
23 | O=C(O)C(I)C(O)c1cn([C@@H]2O[C@H](CO)[C@@H](O)[C@H]2F)c(=O)[nH]c1=O (some centres not stated) | 0 | – | – | – | –
24 | O=c1[nH]c(=O)n([C@@H]2O[C@H](CO)[C@@H](O)[C@@H]2O)cc1Cl | 0 | – | – | – | –
25 | O=c1[nH]c(=S)ccn1[C@@H]1O[C@H](CO)[C@@H](O)[C@@H]1O | 0 | – | – | – | –
26 | CCCCCC#Cc1cn([C@@H]2O[C@H](CO)[C@@H](O)[C@H]2F)c(=O)[nH]c1=O | 50 | – | – | – | –
27 | O=c1[nH]c(=S)ccn1[C@@H]1O[C@H](CO)[C@@H](O)[C@H]1F | 25 | – | – | – | –
28 | CCOC(=O)/C=C/c1cn([C@@H]2O[C@H](CO)[C@@H](O)[C@@H]2O)c(=O)[nH]c1=O | 0 | – | – | – | –
29 | CCCCCCCCC#Cc1cn([C@@H]2O[C@H](CO)[C@@H](O)[C@H]2F)c(=O)[nH]c1=O | 100 | 30 | 50 | 75 | 50 (≈ 131 µM)
30 | O=C(O)/C=C/c1cn([C@@H]2O[C@H](CO)[C@@H](O)[C@H]2F)c(=O)[nH]c1=O | 0 | – | – | – | –
31 | CO[C@H]1/C=C/O[C@@]2(C)Oc3c(C)c(O)c4c(O)c(c(/C=N/N5CCN(C)CC5)c(O)c4c3C2=O)NC(=O)/C(C)=C\C=C\[C@H](C)[C@H](O)[C@@H](C)[C@@H](O)[C@@H](C)[C@H](OC(C)=O)[C@@H]1C [RIFAMPIN] | – | – | – | – | 0.5 (≈ 0.608 µM)
